Test results reported in ChEMBL document CHEMBL5678799 (Biochem J, 2009).
Active and inactive are the calls of the source. No cut-off for these calls is given here.

Columns and labels:
[1] = target: Eukaryotic elongation factor 2 kinase (Homo sapiens) (UniProt O00418); test: Inhibition of recombinant human N-terminal GST-tagged EF2K (2 to 725 residues) expressed in Escherichia coli assessed as remaining activity at 1 uM using RKKFGESKTKTKEFL as substrate incubated for 30 mins in presence of [gamma-33P]ATP by filter binding method relative to control
Outline: (§1)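 Kinase panel run robotically at 21 °C for 30 min, linear in time and enzyme. […] Compound tested at 1 or 10 µM. Activity given as percentage of incubations without compound, mean of triplicates ± S.D.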

[2] = target: Tyrosine-protein kinase Lck (Homo sapiens) (UniProt P06239); test: Inhibition of recombinant human N-terminal His6-tagged LCK (2 to 509 residues) expressed in baculovirus infected Sf21 cells assessed as remaining activity at 1 uM using KVEKIGEGTYGVVYK as substrate incubated for 30 mins in presence of [gamma-33P]ATP by filter binding method relative to control
Outline: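 Assays ran 30 min at 21 °C, robotically and in the linear range. Remaining activity is given relative to incubations lacking compound, as the average of triplicate determinations ± S.D.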

[3] = target: Serine/threonine-protein kinase Nek2 (Homo sapiens) (UniProt P51955); test: Inhibition of recombinant human N-terminal His6-tagged NEK2A (1 to 445 residues) expressed in baculovirus infected Sf21 cells assessed as remaining activity at 1 uM using RFRRSRRMI as substrate incubated for 30 mins in presence of [gamma-33P]ATP by filter binding method relative to control
[4] = target: Serine/threonine-protein kinase pim-1 (Homo sapiens) (UniProt P11309); test: Inhibition of recombinant human N-terminal His6-tagged PIM1 (2 to 313 residues) expressed in baculovirus infected Sf21 cells assessed as remaining activity at 1 uM using RSRHSSYPAGT as substrate incubated for 30 mins in presence of [gamma-33P]ATP by filter binding method relative to control
Outline: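 Incubations ran robotically for 30 min at room temperature (21 °C) under linear conditions. Results are percent activity remaining versus controls without compound, as the mean of triplicates ± S.D.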

[5] = target: Protein kinase C alpha type (Homo sapiens) (UniProt P17252); test: Inhibition of recombinant human N-terminal His6-tagged PKCalpha (1 to 672 residues) expressed in baculovirus infected Sf21 cells assessed as remaining activity at 1 uM using Histone H1 as substrate incubated for 30 mins in presence of [gamma-33P]ATP by filter binding method relative to control
[6] = target: Serine/threonine-protein kinase Chk1 (Homo sapiens) (UniProt O14757); test: Inhibition of recombinant human N-terminal GST-tagged CHK1 (1 to 476 residues) expressed in baculovirus infected Sf21 cells assessed as remaining activity at 10 uM using CHKtide as substrate incubated for 30 mins in presence of [gamma-33P]ATP by filter binding method relative to control
Outline: (§2)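 Robotic radiometric panel assay, 30 min at room temperature (21 °C), with 10 mM magnesium acetate. […] Compound at 1 or 10 µM. Residual activity expressed relative to compound-free control; triplicate average ± S.D.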

[7] = target: Casein kinase II subunit alpha (Homo sapiens) (UniProt P68400); test: Inhibition of recombinant human N-terminal His6-tagged CK2alpha1 (2 to 391 residues) expressed in Escherichia coli assessed as remaining activity at 10 uM using RRRDDDSDDD as substrate incubated for 30 mins in presence of [gamma-33P]ATP by filter binding method relative to control
Outline: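 Radiometric panel assay run robotically at 21 °C for 30 min, linear in time and enzyme. […] Activity is expressed as percentage of the compound-omitted control, averaged from triplicates ± S.D.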

[8] = target: Ribosomal protein S6 kinase alpha-5 (Homo sapiens) (UniProt O75582); test: Inhibition of recombinant human His6-tagged MSK1 (2 to 802 residues) expressed in baculovirus infected Sf21 cells assessed as remaining activity at 10 uM using GRPRTSSFAEGKK as substrate incubated for 30 mins in presence of [gamma-33P]ATP by filter binding method relative to control; outline: as §2
[9] = target: Mitogen-activated protein kinase 12 (Homo sapiens) (UniProt P53778); test: Inhibition of recombinant human N-terminal GST-tagged P38gamma (1 to 367 residues) expressed in Escherichia coli assessed as remaining activity at 10 uM using MBP as substrate incubated for 30 mins in presence of [gamma-33P]ATP by filter binding method relative to control
Outline: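 Radiometric kinase panel run robotically at room temperature (21 °C) for 30 min, linear in time and enzyme. […] Activity is expressed as percent of control without compound, from triplicate determinations ± S.D.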

[10] = target: Serine/threonine-protein kinase N2 (Homo sapiens) (UniProt Q16513); test: Inhibition of recombinant N-terminal His6/FLAG-tagged human PRK2 (501 to 984 residues) expressed in baculovirus infected Sf21 cells assessed as remaining activity at 10 uM using S6 peptide as substrate incubated for 30 mins in presence of [gamma-33P]ATP by filter binding method relative to control; outline: as §1
[11] = target: Tyrosine-protein kinase SYK (Homo sapiens) (UniProt P43405); test: Inhibition of recombinant human N-terminal His6-tagged SYK (1 to 635 residues) expressed in baculovirus infected Sf21 cells assessed as remaining activity at 10 uM using Poly (Glu,Tyr) as substrate incubated for 30 mins in presence of [gamma-33P]ATP by filter binding assay relative to control
[12] = target: Sphingosine kinase 1 (Homo sapiens) (UniProt Q9NYA1); test: Inhibition of SPHK1 (unknown origin) assessed as remaining activity at 10 uM using sphingosine as substrate incubated for 30 mins in presence of ATP relative to control
Outline: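 SPHK1 assayed with 10 μM sphingosine, 10 μM ATP in 50 mM Tris/HCl pH 7.5, 150 mM NaCl, 5 mM MgCl2, 1 mM EGTA, 1 mM DTT, 30 min at room temperature. ATP remaining read by Kinase-Glo Plus luminescence after 10 min. Activity as % of control, triplicate.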

[13] = target: Mitogen-activated protein kinase; ERK1/ERK2 (Homo sapiens) (UniProt P27361+P28482); test: Inhibition of ERK1/2 in serum starved/PMA-stimulated HEK293 cells assessed as reduction in RSK phosphorylation at S380 residues at 1 uM incubated for 30 mins by immunoblot analysis; format: cell-based
MEF = test: Induction of cell cycle arrest in MEF cells assessed as accumulation at G1 phase at 3 uM incubated for 1 to 3 days by propidium iodide staining based flow cytometric analysis (reference value: 21.4 +/- 1.7%); format: toxicity; conditions: mouse, time 1-3 day
mTORC1 (Homo sapiens) = mTORC1 (Homo sapiens) (UniProt P42345+Q8N122+Q9BVC4); conditions: HEK293, dose 30-1000 nM, time 30.0 min
mTORC2 (Homo sapiens) = mTORC2 (Homo sapiens) (UniProt P42345+Q6R327+Q9BVC4+Q9BPZ7); conditions: HEK293, dose 30-1000 nM, time 30.0 min

COc1ccc(-c2ccc3c(N4CCOCC4)nc(N4C[C@@H](C)O[C@@H](C)C4)nc3n2)cc1CO [Ku-0063794]
Activity [1]: 88%
Activity [2]: 69%
Activity [3]: 92%
Activity [4]: 89%
Activity [5]: 106%
Activity [6]: 86%
Activity [7]: 85%
Activity [8]: 117%
Activity [9]: 91%
Activity [10]: 105%
Activity [11]: 83%
Activity [12]: 99%
inhibition [13]: inactive
Activity (MEF): 42.4%
inhibition (mTORC1 (Homo sapiens)): Dose-Dependent Effect
inhibition (mTORC2 (Homo sapiens)): Dose-Dependent Effect
